Publication PMC6463402 (Current Radiopharmaceuticals, 2019)
Like-named read-outs stand apart in the source and are kept apart here.

Key:
Aβ = details: cited from earlier work
[1] = Lipophilicity, n-octanol/phosphate buffer partition coefficient; format: physicochemical; details: n-octanol/phosphate buffer 0.1 mol/L, pH 7.4; mean of two batches in triplicate
[2] = Stability in the final formulation; format: physicochemical; details: 6 h, room temperature
How it was run: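 Three samples of the formulated tracer, a filtered ethanol/saline formulation with phosphate and Tween 80, were held at room temperature. Each was analysed at 0, 1, 2, 3, 4, 5 and 6 h by radio-HPLC on C18 with MeCN:H2O 75:25 at 1 mL/min, using UV 215 nm and gamma detectors. Radiochemical purity was taken as the tracer peak area relative to total radioactivity.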

Stability in plasma = format: in vitro ADME, human; details: 2 h incubation at 37 °C
Protein binding assay = format: in vitro ADME; details: human plasma, gel filtration
How it was run: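 Human plasma (1 mL) with 100 μL radiotracer was incubated at 37 °C for 120 min. At 30, 60 and 120 min, 50 μL was applied to pre-spun G-50 size-exclusion spin columns, left 2 min, and centrifuged 2 min at 3300 rpm, 4 °C. Column (free) and eluate (bound) activity were gamma-counted. The blank used 0.1 M phosphate buffer instead of plasma, at 120 min.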

Aβ plaques = Aβ plaques (Homo sapiens, UniProt P05067); test: In vitro binding assays with Aβ plaques; parameters: species or system 3xTg-AD mice
Aβ plaques, sequence (P05067 672-713): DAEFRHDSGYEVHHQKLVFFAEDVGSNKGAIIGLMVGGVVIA

[3] = Biodistribution study and non-compartmental pharmacokinetics; format: in vivo, Balb/C mice; details: i.v.
How it was run: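 Thirty healthy male Balb/C mice (10-12 weeks, 28.5±2.0 g) in 6 groups of 5 received 20-40 MBq i.v. via lateral tail vein. Blood was collected and mice were killed at 5, 15, 30, 45, 70 and 180 min. Organs were removed, washed with saline, dried and weighed, and radioactivity was well-counted. Plasma PK parameters came from non-compartmental analysis, reported as mean and standard deviation.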

C57BL/6 mice = test: PET/CT imaging, control healthy mice; format: in vivo; details: wild-type mice, i.v.
How it was run: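 Male C57BL/6 controls (aged 13 months), anaesthetised with 4-5% isoflurane (1-2% maintenance), received 30-37 MBq via lateral tail vein. Dynamic PET ran 120 min, framed 10x2 min, 5x5 min and 5x15 min, with CT at 45 kVp for anatomy. Decay-corrected PET was fused with CT and an MRI mouse brain template holding predefined brain regions of interest.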

APPSwe/PS1dE9 mice = test: PET/CT imaging, transgenic mice; format: in vivo; details: static PET at 30 min, n=3, no statistical significance
How it was run: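 Male APPSwe/PS1dE9 transgenic mice (aged 12 months) and male C57BL/6 controls (aged 13 months) under isoflurane received 30-37 MBq i.v. via tail vein. PET/CT images were fused with a brain-template atlas to give regional values. In static images, regional SUV was normalised to brain stem (n=3). Transgenic and control regions were compared by Student's t-test, α=0.05.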

[4] = cited from earlier work
[5] = brain serial sections of 3xTg-AD mice
[6] = plasma of healthy Balb/C male mice, NCA

SMILES: CNc1ccc(/C=C/c2ccc(OCCOCCOCCF)nc2)cc1 [[^18F]Florbetapir, AV-45]
- Kd (Aβ; AD brain homogenates ref 62): 3.72 nM

SMILES: COc1ccc2cc(CCC[18F])ccc2c1 [[^18F]Amylovis, 2-(3-[^18F]fluoropropyl)-6-methoxynaphthalene]
- log Poct/PBS [1]: 2.46 ± 0.06
- stability (radiochemical purity) of final formulation [2]: did not significantly change
- stability in fresh human plasma (Stability in plasma): not degraded
- plasma protein binding (PPB) (Protein binding assay): high PPB percentage
- Kd (Aβ plaques): 0.16 nM
- Bmax (Aβ plaques; [5]): 119.4 nM
- fold higher BP than [^11C]PIB (Aβ plaques; [5]): 3 folds
- fold higher affinity for Aβ plaques compared with [^11C]PIB (Aβ plaques; [5]): 6 fold
- bone uptake ([3]; healthy Balb/C mice): relatively high bone uptake
- uptake in kidneys and liver ([3]; healthy Balb/C mice): high uptake values
- brain uptake (washout/clearance) ([3]; healthy Balb/C mice, 60 min): 0.11±0.03 %ID/g
- T1/2 (plasma) [3, 6]: 37 ± 10 min
- Vss [3, 6]: 10.3 ± 2.9 mL
- Vss/kg [3, 6]: 0.372 ± 0.11 L/kg
- time of maximum activity in brain (dynamic PET) (C57BL/6 mice): 2 min
- uptake in cortex, transgenic vs control healthy mice (SUVr to brain stem) (APPSwe/PS1dE9 mice): slightly incremented uptake

SMILES: CNc1ccc(-c2nc3ccc(O)cc3s2)cc1F [[^18F]Flutemetamol, GE-067]
- Kd (Aβ; AD brain homogenates ref 59): 6.7 nM
- Log P [4]: 1.7 [64]

SMILES: CNc1ccc(/C=C/c2ccc(OCCOCCOCCF)cc2)cc1 [[^18F]Florbetaben, BAY94-9172]
- Kd (Aβ; AD brain homogenates ref 60): 16 nM
- Log P [4]: 2.41 [65]
